# Compound activity (PubChem)
# Wee1 degr inh: human Wee1 degradation inhibition, primary screen; P30291; HeLa Luc-Wee1K328M stability, luciferase luminescence; 100% = proteasome inhibitor MG132 effect; reporter increase, % at 5 µM; 1.2% of 220,000 active;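 active = activation above the mean of all tested compounds plus 3 SD, set per screening run, cut at about 8.8% in these data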;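 note: cells exposed to compound for 20 h before luminescence read; 0% = DMSO alone and 100% = MG132 at 30 µM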
# CHOP inh: inhibitors of CHOP induction in ER stress response; CHO-K1 CHOP-promoter luciferase, tunicamycin-induced, 15-18 h; inhibition, % at 10 µM; 3.8% of 220,000 active; AID 2732;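 active = compounds that reduced the stress-induced luciferase reporter signal by more than about 70% of percent inhibition, limit read from the data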;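 note: 0% = tunicamycin plus vehicle and 100% = wells without tunicamycin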
# Lmaj promast: Leishmania major promastigote growth inhibition; 9% of 200,000 active; inhibition, % at 10 µM; Leishmania major promastigotes, resazurin fluorescence viability;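 note: promastigotes grown with compound for 44 hours at 28 °C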
# PKD1 kinase inh: PKD1 (human) kinase inhibition | PKD1 kinase fluorescence polarization assay | inhibition, % (no concentration beside the values) | 0.056% of 200,000 active
# Target sequence (Q15139 whole entry, looked up): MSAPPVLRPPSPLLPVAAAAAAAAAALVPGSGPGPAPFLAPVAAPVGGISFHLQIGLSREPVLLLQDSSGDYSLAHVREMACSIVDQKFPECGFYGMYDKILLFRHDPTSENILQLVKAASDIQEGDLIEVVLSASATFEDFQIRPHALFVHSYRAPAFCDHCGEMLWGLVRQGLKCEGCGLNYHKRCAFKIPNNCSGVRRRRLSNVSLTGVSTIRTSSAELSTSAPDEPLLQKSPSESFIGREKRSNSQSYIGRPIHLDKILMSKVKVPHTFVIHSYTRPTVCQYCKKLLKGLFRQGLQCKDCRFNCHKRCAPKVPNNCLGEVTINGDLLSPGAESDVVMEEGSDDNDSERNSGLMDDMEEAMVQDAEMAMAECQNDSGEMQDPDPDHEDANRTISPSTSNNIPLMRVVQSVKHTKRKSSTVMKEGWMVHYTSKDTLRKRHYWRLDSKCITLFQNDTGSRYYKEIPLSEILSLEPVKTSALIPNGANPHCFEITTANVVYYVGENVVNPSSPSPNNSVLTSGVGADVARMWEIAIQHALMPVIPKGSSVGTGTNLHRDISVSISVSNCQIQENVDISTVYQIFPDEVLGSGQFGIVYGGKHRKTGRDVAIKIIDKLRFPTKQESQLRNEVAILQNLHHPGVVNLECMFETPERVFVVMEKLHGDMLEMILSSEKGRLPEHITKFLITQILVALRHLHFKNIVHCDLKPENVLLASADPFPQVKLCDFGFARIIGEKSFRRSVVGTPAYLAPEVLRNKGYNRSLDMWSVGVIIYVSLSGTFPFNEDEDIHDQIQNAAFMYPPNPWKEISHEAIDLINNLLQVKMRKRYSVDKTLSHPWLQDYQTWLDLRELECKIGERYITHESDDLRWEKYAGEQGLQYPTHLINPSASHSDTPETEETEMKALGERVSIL
# Rad51 HR inh: blocks human Rad51 in homologous recombination; inhibition, % at 10 µM; 0.085% of 200,000 active; hRad51 DNA strand exchange, fluorescence dequenching; Q06609; AID 1385;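 active = inhibition above 40% at the single screening dose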;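 note: 0% = DMSO control wells and 100% = blanks with heterologous ssDNA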
#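 Material: hRad51 filaments on single-stranded DNA; Reagent: Donor/quencher-labelled 47-bp dsDNA substrate; Compound: 10 µM final, single point; Schedule: 37 °C 15-min filament assembly, 30-min compound preincubation, 15-min exchange; Technique: FRET fluorescence, excitation 485 nm, emission 520 nm; Benchmarks: control wells and blank wells on each plate.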
# Arbovirus anti: blocks arbovirus infection. inhibition, % at 10 µM. AID 1251. arbovirus infection cell-based antiviral screen. 0.37% of 200,000 active; in the data active = inhibition above about 30%
# * hit, by the source's call; . = not tested or not shown. Most compounds without a hit are left out; they make up all but 12% or so of the library. Cut-off read from the data, not from the text of the source, unless noted: active = inhibition above about 50%; inactive = the rest.
SMILES,Wee1 degr inh,CHOP inh,Lmaj promast,PKD1 kinase inh,Rad51 HR inh,Arbovirus anti
CC(=O)Oc1ccc(Cn2cnc3cc4ccccc4cc32)cc1,-2.2,35.5,57.7*,2.3,4.5,8.7
OCCC1CN(Cc2cc(F)ccc2-n2cccn2)CCN1Cc1ccc(F)cc1 (stereo unspecified),0.3,-4.9,.,.,.,.
COc1ccc2nc(SCCC(=O)O)cc(C)c2c1,0.9,10.2,.,.,-8.2,.
Cc1ccc2nc(Cl)c(/C=N/Nc3nc(C)cc(C)n3)c(=O)n2c1,0.4,17.6,57.1*,0.1,-1.9,3.1
CCN(CC)c1ccc(N=Nc2nn(C)c(C)c2[N+](=O)[O-])cc1,2.1,6.4,53.0*,-2.7,15.1,-7.4
CCN(CCCNC(=O)C1c2ccccc2C(=O)N(CCOC)C1c1ccc(F)cc1)Cc1ccccc1 (stereo unspecified),-1.8,11.7,99.2*,-8.6,1.0,-16.0
CCOC(=O)c1c(-c2cccs2)csc1NC(=O)CN1CC(C)OC(C)C1 (stereo unspecified),-0.3,84.5*,32.2,2.6,-4.0,-1.9
CCOC(=O)c1ccc(NC(=S)NN2CCOCC2)cc1,2.9,18.2,53.2*,-8.6,-3.1,1.4
CC(C)[C@H](NC(=O)c1ccccc1)C(=O)OCC(=O)NCCC1=CCCCC1,-1.5,6.1,59.0*,-7.3,-3.0,1.5
CCCOc1ccc(C(=O)NCCC(=O)NCCCC(=O)O)cc1,-0.3,-2.9,.,.,-2.0,.
CC1(C)CC2(CCCN(CC(O)(c3ccccc3)c3ccccc3)C2)CCO1 (stereo unspecified),6.1,-16.1,.,.,.,.
COc1cccc(C2CC(c3ccc(Cl)cc3Cl)Nc3nc(N)nn32)c1 (stereo unspecified),0.2,21.2,-2.9,-2.7,4.0,41.5*
COc1cccc(CN=C2Nc3ccccc3CS2)c1,3.2,-6.7,27.4,5.8,16.2,30.1*
COc1cccc(NC(=S)N2CCCC2)c1,-0.4,-11.4,76.0*,-5.3,-0.8,2.1
O=C(N/N=C/c1ccccc1)c1n[nH]c2c1CCCC2,0.0,27.8,15.7,-6.0,5.4,-2.9
Cc1cc([N+](=O)[O-])ccc1NC(=O)Nc1ccc(F)cc1F,-1.6,27.4,66.5*,-2.8,13.7,-9.0
COc1ccc2[nH]c(CN3CCC(CO)(CCOc4ccccc4)CC3)c(C)c2c1,-4.8,30.4,88.2*,-6.5,-2.3,-38.2
C=CCn1c(N)c(C(=O)OC(C)CC)c2nc3ccccc3nc21 (stereo unspecified),-1.5,20.9,99.9*,7.8,0.8,-15.5
CCSC1=N/C(=C\c2ccc(C(=O)O)cc2)C(=O)S1,-1.3,26.5,24.9,-3.9,8.9,2.1
Cc1cccc(C)c1OCc1nc2ccccc2c(=O)n1/N=C/c1c[nH]c2ccccc12,1.9,84.9*,95.9*,-17.0,-5.8,-4.3
O=C(NCc1ccccc1Cl)C1CCC(CNc2c(N3CCOCC3)c(=O)c2=O)CC1 (stereo unspecified),-2.5,-9.7,.,.,9.6,.
Cc1ccc(C)c(NS(=O)(=O)c2cc(C(=O)NCCSC3CCCCC3)ccc2C)c1,-3.2,69.7,97.0*,-1.8,-4.1,-0.1
CC1CC(C)CN(CC(=O)N2CCOCC2)C1 (stereo unspecified),0.6,-7.5,-5.5,-1.6,1.9,-2.8
CC(C)CNS(=O)(=O)c1ccc(CCC(=O)NC2CCCC2)cc1,-1.8,41.2,2.1,2.2,0.3,3.0
COCCNCCCCOc1ccc(C)cc1[N+](=O)[O-],-0.5,17.2,74.2*,5.8,.,-8.3
SMILES,Wee1 degr inh,CHOP inh,Lmaj promast,PKD1 kinase inh,Rad51 HR inh,Arbovirus anti
Nc1c2c(nc3sc4c(c13)CCCCC4)CCCCC2,3.5,26.0,62.5*,3.8,11.3,0.5
Cc1csc(NC(=O)c2ccc(C)c(S(=O)(=O)N3CCCCC3)c2)n1,-2.2,17.4,5.7,-1.1,-2.5,31.0*
CCOc1ccc2nc(Nc3nc(CSc4nnnn4-c4ccccc4)cc(=O)[nH]3)nc(C)c2c1,-0.8,36.2,50.2*,-6.5,-7.6,-41.7
CC(=O)Nc1ccc2c(c1)C(C)(C)C(C)N2C (stereo unspecified),-1.1,18.2,94.3*,-9.4,-8.1,10.9
CCCCCCCn1c2c(c(=N)c3ccccc31)CCC2,0.1,34.1,100.4*,-3.6,-2.4,-33.7
COc1cccc(CNc2ccc(Br)cn2)c1O,0.3,7.8,-1.4,-5.0,-9.5,-1.6
CCCCCCCc1c(O)nc(SCCN2CCOCC2)[nH]c1=O,-3.4,36.4,-9.2,-1.9,-0.7,8.0
CC(C)CCN1CCN(Cc2nc3ccccc3s2)CC1CCO (stereo unspecified),-5.1,6.4,81.7*,10.0,-4.5,4.1
COc1cccc(/C=N/Nc2nc3ccccc3[nH]2)c1O,-1.6,54.4,.,.,18.9,.
O=C(NCCc1cccc(Cl)c1)c1cccs1,1.4,3.6,5.4,-4.1,12.6,-3.1
Cc1nc2sc(C(=O)Nc3ccccc3Cc3ccccc3)c(C)c2c(=O)[nH]1,-3.1,10.5,.,.,16.6,.
C=CCNC(=S)NNC(=O)c1ccccc1OCC,3.6,10.3,0.1,-5.6,6.5,-2.0
C#CCn1c(=NC(=O)c2cc(-c3cccs3)nc3ccccc23)sc2cc(S(N)(=O)=O)ccc21,-3.0,4.6,-4.6,-13.9,-4.5,-4.8
CCOc1ccc(Nc2nc(N3CCCC3)nc(N3CCN(c4ccc(OC)cc4)CC3)n2)cc1,-2.0,-14.6,54.9*,-3.1,5.2,12.2
Cc1ccc(S(=O)(=O)N2CCOCC2)cc1C(=O)OCC(=O)NC1CCS(=O)(=O)C1 (stereo unspecified),-4.0,-6.4,-2.9,-4.8,8.6,-6.2
O=C(NC(=S)Nn1cnc2c(cnn2-c2ccccc2)c1=O)c1ccc(Oc2ccccc2)cc1,7.3,73.4*,21.2,-11.8,-1.7,-7.0
Cc1ccc(/C=N/N2CCN(Cc3ccc(Cl)cc3)CC2)o1,-0.1,-2.1,51.6*,1.2,-2.5,-2.0
CCCCCCOC(=O)C[N+](C)(C)CCOC1CC2CCC1(C)C2(C)C (stereo unspecified),-2.1,57.9,100.0*,10.5,7.2,4.8
Cn1c(-c2c(N)n(C3CCCC3)c3nc4ccccc4nc23)nc2ccccc21,-0.6,69.9,-17.7,-19.7,-18.0,-42.7
CCCCc1ccc(NC(=S)NCc2ccc(OC)cc2)cc1,1.8,-11.9,15.8,9.9,-12.7,-4.6
CCCCN(C)S(=O)(=O)c1ccc(C(=O)Nc2nnc(-c3ccco3)o2)cc1,-3.3,24.4,96.2*,-7.3,6.3,-24.6
CCCCC(CC)C1OCC(CN2CCCC2)O1 (stereo unspecified),1.0,28.8,84.2*,-6.1,-2.0,0.5
CCCN1CNc2c(c(=O)[nH]c(=S)n2CCc2ccc(OC)c(OC)c2)C1,6.5,11.7,3.6,-1.1,-6.5,-0.6
Cc1ccc(S(=O)(=O)N/N=C\c2ccc([N+](=O)[O-])o2)cc1,-1.9,30.6,87.2*,-1.4,3.7,-7.1
Cc1cnc(NC(=O)CCCSc2nc3ccccc3s2)s1,2.5,76.5*,-3.3,2.2,-10.1,6.5
